# Assay outcomes from PubChem BioAssay.
# Apaf-1 act = activates human Apaf-1 apoptosome. O14727. Apaf-1 apoptosome caspase-3 activation, DEVD-Rh110 fluorescence; hits give low values. activity change, negative = activation, % at 20 µM. hit rate 0.31% among 330,000. AID 489031;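 active means activity change at or below -40% at 20 µM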
#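 Schedule: 30 min preincubation, 50 min reaction, room temperature / System: biochemical Apaf-1 apoptosome reconstitution / Medium: 20 mM HEPES pH 7.5 with CHAPS, BSA / Evaluation: Caspase-3 cleavage activity downstream of Apaf-1 activation / Detection: Caspase-3-released Rh110 fluorescence, 540 nm emission, 480 nm excitation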
# Rh110 act interf = interferes with Rh110 fluorescence, flagging false Apaf-1 activators | fluorescence interference (activity change), % at 20 µM, hits read low | shares compounds with Apaf-1 act | 980 tested, under 10 active | Rh110 fluorescence interference, quenched caspase reaction, Ex480/Em540;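 active means mean activity change at or below -40% when tested at 20 µM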
# Apaf-1 act conf2 = confirmation of human Apaf-1 activators. shares compounds with Apaf-1 act. reconstituted apoptosome caspase-3 activity, DEVD-Rh110 fluorescence; hits give low values. activity change, negative = activation, % at 20 µM. hit rate 5% among 980;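 active means mean activity change at or below -40%, meaning activation of 40% or more, at 20 µM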
# Apaf1 act interf = counter-screen for Apaf-1 activators: fluorescence interference, dose response | 55 tested, under 10 active | fluorescence interference counterscreen, Apaf-1 activator assay | EC50, µM | AID 588592 | shares compounds with Apaf-1 act; call rule not given here
# The depositor's hits bear a star; . = no result given. These entries were drawn from the full list.
SMILES,Apaf-1 act,Rh110 act interf,Apaf-1 act conf2,others
Cc1c(CCO)c(=O)[nH]n1S(=O)(=O)c1cccc(C(F)(F)F)c1,-91.6*,11.4,14.7,
CC(C)N1CCc2c(sc(NC(=O)c3cc(-c4cccs4)nc4ccccc34)c2C(N)=O)C1,61.1,.,.,
Cc1ccc(S(=O)(=O)/N=C2\C=C(Nc3cccc(C(=O)O)c3)C(=O)c3ccccc32)c(C)c1,90.2,.,.,Apaf1 act interf=>100
S=C(Nc1ccc(N2CCOCC2)cc1)Nc1ccc2nc(-c3ccco3)c(-c3ccco3)nc2c1,41.3,.,.,
COC(=O)c1ccc(C(=O)OC)c(NC(=O)CN2CCN(c3ccccc3)CC2)c1,-190.9*,-0.8,12.5,
Cc1ccc(NC(=O)c2ncn(CC(=O)N[C@H](CO)Cc3c[nH]c4ccccc34)n2)cc1C,74.3,.,.,
COc1ccc(C(=O)CSc2nnc(-c3cccnc3)n2Cc2ccco2)cc1,-50.3*,-0.7,7.7,
COC(=O)c1ccc(-c2ncc(-c3cccc4ccccc34)o2)cc1,41.8,.,.,
COc1cc2c(C#N)c(N3CCc4ccccc4C3)nc(N)c2c(N)n1,94.3,.,.,
O=C(O)c1cccc(NC2=C(N3CCOCC3)C(=O)c3ccccc3C2=O)c1,84.4,.,.,
CCN1CCN(Cc2ccc(NC(=O)c3cc(NC(=O)c4cc5cccc(OC)c5o4)cc(OC)c3)cc2C(F)(F)F)CC1,63.1,.,.,
Cc1c(CCOC(=O)c2ccc(Cl)cc2Cl)sc[n+]1CC(=O)c1ccc(Br)cc1,71.2,.,.,
Cc1cccc2sc(N(CCCN(C)C)C(=O)c3ccc(S(=O)(=O)N4CCc5ccccc5C4)cc3)nc12,62.6,.,.,
COc1cccc(OC)c1-c1nn2c(-c3cc(-c4ccccc4)n[nH]3)nnc2s1,53.1,.,.,
Cc1cc(N)ccc1N1CCCC1,65.1,.,.,
Clc1ccc(N=c2ssnc2Cl)nc1,54.7,.,.,
COc1ccc(Nc2ccc(C(=O)O)cc2[N+](=O)[O-])cc1,-64.0*,20.6,15.5,
CCOC(=O)c1cnc(-n2nc(C)cc2C)nc1NC1CCCCC1,41.7,.,.,
N#Cc1c(N2CCCC(O)C2)nc(N)c2c(N)nc3c(c12)CC(=O)N3C12CC3CC(CC(C3)C1)C2 (stereo unspecified),97.8,.,.,
CC(=O)N(C1=C(Cl)C(=O)c2ccccc2C1=O)C1CCCCC1,85.4,.,.,
CC(=O)N1CCC(=O)Nc2ccc([N+](=O)[O-])cc21,-64.4*,4.8,9.9,
O=[N+]([O-])c1cc(CN2CCN(c3cccc(C(F)(F)F)c3)CC2)c2cccnc2c1O,41.6,.,.,
CCOC(=O)N1CCC(NC(=O)c2ccc3c(c2)sc2nc(-c4ccc(OC)cc4)cn23)CC1,43.7,.,.,
O=C1NC(=Nc2ccccc2)S/C1=C/c1cccs1,-300.3*,7.3,14.7,
Cc1noc(NS(=O)(=O)c2ccc(NC(=O)NC(C)(C(F)(F)F)C(F)(F)F)cc2)c1C,-232.2*,4.2,13.7,
SMILES,Apaf-1 act,Rh110 act interf,Apaf-1 act conf2,others
O=C(CC1Nc2cccc3cccc(c23)NC1=O)Nc1ccc(F)cc1 (stereo unspecified),95.6,.,.,
O=c1cc(-c2cc3ccccc3o2)c2cc(O)ccc2o1,-234.4*,10.8,18.1,
COc1cccc(CNc2cccc3cccnc23)c1O,71.5,.,.,
O=[N+]([O-])c1ccc(/C=C/c2ccc3cccc([N+](=O)[O-])c3n2)cc1,-107.3*,-7.6,10.9,
COC(=O)C1=C(C)N(Cc2ccccc2)C(=NCc2ccc(OC)cc2)N[C@H]1c1cccc(F)c1,55.6,.,.,
COCCN(C(=O)COC(=O)/C=C/c1ccc(C(F)(F)F)cc1)c1c(N)n(Cc2ccccc2)c(=O)[nH]c1=O,44.2,.,.,
COc1ccc(/C=C2/C(=O)N(c3cccc(F)c3)N=C2C)c(OC)c1,89.7,.,.,
CN(Cc1ccccc1)S(=O)(=O)c1cn(C)cn1,-113.1*,7.3,13.7,
CC(=O)N1CCN(C(=S)Nc2ccc(SC(F)F)cc2)CC1,96.0,.,.,
O=C(c1ccccc1)[C@@H]1[C@@H](C(=O)c2ccc(F)cc2)[C@@]2(C(=O)Nc3ccccc32)[C@H]2c3ccccc3C=CN12,63.7,.,.,
Oc1ccccc1CNc1cccc2cccnc12,94.7,.,.,
CC(C)C[C@H]1CN=C(Nc2ccccc2)N1CC1CCC(C(C)(C)C)CC1 (stereo partly specified),56.0,.,.,
NC(N)=NC(N)=Nc1cccc2ccccc12,82.5,.,.,
O=[N+]([O-])c1cccc(OCc2cn3cccnc3n2)c1,-66.0*,9.8,2.8,
O=C1c2ccccc2N[C@@H]2C=CC[C@@H]2N1O,-55.6*,-8.7,8.9,
CC1CCCC(NC(=O)COC(=O)CCC(=O)c2cccs2)C1C (stereo unspecified),-272.6*,0.0,11.7,
CCC(COC(=O)c1ccccc1)Oc1cc(NCc2ccccc2)c2ncn(C(C)C)c2c1 (stereo unspecified),69.0,.,.,
Cc1ccc(Oc2nc(CN3CCOCC3)nc3sc4c(c23)CCC(C)C4)cc1 (stereo unspecified),40.5,.,.,
CC(C)Cn1c(N)c(C(=O)NCC2CCCO2)c2nc3ccccc3nc21 (stereo unspecified),65.0,.,.,
CN1CCc2cccc3c2[C@@H]1Cc1ccc(O)c(O)c1-3,49.9,.,.,
COc1ccc(-n2c(NC(=O)c3ccco3)c(C#N)c3nc4ccccc4nc32)cc1,96.4,.,.,
CCCCCCOc1ccc(/C(C)=N/NC2=NCCN2)cc1[N+](=O)[O-],53.8,.,.,
Cc1nc2c(=O)[nH]c(=S)n(C)c2nc1C,-262.5*,8.6,17.3,
O=C1c2ccccc2-c2nnc(-c3ccccc3)cc21,71.3,.,.,
CCN(Cc1ccncc1)C(=O)c1ccc(Br)o1,-613.1*,-0.6,8.1,
SMILES,Apaf-1 act,Rh110 act interf,Apaf-1 act conf2,others
Cc1[nH][nH]c(=O)c1C(c1ccc(-c2ccc(Cl)c(Cl)c2)o1)c1c(C)[nH][nH]c1=O,78.8,.,.,
O=C1C(Cl)=C(NCCCO)C(=O)c2ccccc21,44.7,.,.,
COCCn1c(N)c(C(=O)NCC2CCCO2)c2nc3ccccc3nc21 (stereo unspecified),75.1,.,.,
CC(C)c1ccc2[nH]c(O)c(N=NC(=O)c3ccc(CSc4nncn4C)cc3)c2c1,-74.3*,2.3,10.1,
CCCN(CC(=O)Nc1ccccc1OC)C(=O)c1cc(S(=O)(=O)NCc2ccccc2)ccc1C,61.7,.,.,
CCN1C(=C(C#N)C#N)C=Cc2cc(C)ccc21,-48.6*,5.4,7.5,
COC(=O)c1ccccc1NC1=C/C(=N\S(=O)(=O)c2cccs2)c2ccccc2C1=O,91.9,.,.,
C(=N\c1c(-c2ccccc2)nc2n1CCS2)/c1ccccc1,41.0,.,.,
COc1ccc(NC(=O)[C@@H]2[C@@H]3C(=O)N(C4CCCCC4)C(=O)[C@@H]3C3c4ccccc4C=CN32)cc1 (stereo partly specified),51.0,.,.,
CN(C)CCn1c2c(c(SCC(=O)Nc3ccc4c(c3)OCCO4)nc1=O)CCCC2,-62.2*,-6.1,5.1,
Cc1cc(NC(=O)CCSc2ccccc2)ccc1Br,-65.0*,15.1,22.0,
